From ChEMBL document CHEMBL3817728, “Synthesis, Evaluation, and Mechanism Study of Novel Indole-Chalcone Derivatives Exerting Effective Antitumor Activity Through Microtubule Destabilization in Vitro and in Vivo” (J Med Chem, 2016) come the findings set out here.

Format in all cases: functional, cell-based
Experiment [1] relates to A549. Briefly: Cytotoxicity against human A549 cells assessed as cell viability after 48 hrs by MTT assay. As to conditions: A549, 48 h. Summed up:
(§1)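 Cancer cell lines treated with compound for 48 h, and viability read by MTT assay. IC50 given as mean ± SD from at least three independent experiments.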

Experiment [2] has as its system HeLa. In words: Cytotoxicity against human HeLa cells assessed as cell viability after 48 hrs by MTT assay. Summed up:
as §1
On the technique in general: Formazan colour is commonly taken as a measure of viable cells.

A short description of experiment [3]: Cytotoxicity against human Bel7402 cells assessed as cell viability after 48 hrs by MTT assay. Particulars: Bel-7402, 48 h. Summed up:
as §1

Experiment [4] has as its system MCF7. In words: Cytotoxicity against human MCF7 cells assessed as cell viability after 48 hrs by MTT assay. As to conditions: MCF7, 48 h. A digest of the protocol:
as §1

Experiment [5] concerns A2780. Briefly: Cytotoxicity against human A2780 cells assessed as cell viability after 48 hrs by MTT assay. As to conditions: A2780, 48 h. A digest of the protocol: as §1
The nature of experiment [6]: Cytotoxicity against human HCT8 cells assessed as cell viability after 48 hrs by MTT assay. Particulars: HCT-8, 48 h. A digest of the protocol: as §1

Some results are limits rather than exact numbers.

In the case of `COc1ccc(C(=O)/C=C/c2cn(C)c3cccc(OC)c23)c2c1C=CC(C)(C)O2`, the 50% inhibitory concentration (IC50) in experiment [1], in experiment [2], in experiment [3], in experiment [4], in experiment [5] and in experiment [6] was more than 1 µM each time.

With `COc1ccc2c(/C=C(\C)C(=O)c3cc(OC)c(OC)c(OC)c3)cn(C)c2c1`, the concentration for half-maximal inhibition (IC50) (commonly the concentration needed to halve the response being measured) in experiment [1] was 0.041 µM; in experiment [2] it was 0.031 µM; in experiment [3] it was 0.028 µM; in experiment [4] it was 0.042 µM; in experiment [5], 0.034 µM; in experiment [6] it was 0.061 µM.

Turning to `COc1cc(C(=O)/C=C/c2ccc3[nH]ccc3c2)cc(OC)c1OC`, the IC50 in experiment [1] worked out at 0.033 µM; in experiment [2], 0.022 µM; in experiment [3], 0.034 µM; in experiment [4] it was 0.028 µM; in experiment [5] it was 0.028 µM; in experiment [6], 0.034 µM.

With `COc1cc(C(=O)/C=C/c2ccc3c(ccn3C)c2)cc(OC)c1OC`, the 50% inhibitory concentration (IC50) in experiment [1] amounted to 0.053 µM; in experiment [2], 0.057 µM; in experiment [3] it was 0.077 µM; in experiment [4], 0.061 µM; in experiment [5], 0.045 µM; in experiment [6], 0.067 µM.

With `COc1ccc(C(=O)/C=C/c2c[nH]c3cccc(OC)c23)c2c1C=CC(C)(C)O2`, the IC50 in experiment [1], in experiment [2], in experiment [3], in experiment [4], in experiment [5] and in experiment [6] was more than 1 µM in each case.

With `COc1ccc2c(c1)c(/C=C/C(=O)c1ccc(OC)c3c1OC(C)(C)C=C3)cn2C`, the 50% inhibitory concentration (IC50) in experiment [1] came to 0.452 µM; in experiment [2], 0.415 µM; in experiment [3], 0.389 µM; in experiment [4], 0.567 µM; in experiment [5], 0.497 µM; in experiment [6], 0.675 µM.

For the compound `COc1cc(C(=O)/C=C/c2cn(C)c3cccc(OC)c23)cc(OC)c1OC`, the IC50 in experiment [1], in experiment [2], in experiment [3], in experiment [4], in experiment [5] and in experiment [6] was more than 1 µM each time.

On to `C=Cn1cc(/C=C(\C)C(=O)c2cc(OC)c(OC)c(OC)c2)c2ccc(OC)cc21`, for which the IC50 is 0.089 µM in experiment [1]; 0.067 µM in experiment [2]; 0.091 µM in experiment [3]; 0.064 µM in experiment [4]; 0.049 µM in experiment [5]; 0.079 µM in experiment [6].

On to `COc1cc(C(=O)/C=C/c2c[nH]c3cccc(OC)c23)cc(OC)c1OC`, for which the IC50 in experiment [1], in experiment [2], in experiment [3], in experiment [4], in experiment [5] and in experiment [6] was more than 1 µM each time.

In the case of `CCCn1cc(/C=C(\C)C(=O)c2cc(OC)c(OC)c(OC)c2)c2ccc(OC)cc21`, the IC50 was 0.514 µM in experiment [1]; 0.531 µM in experiment [2]; 0.614 µM in experiment [3]; 0.497 µM in experiment [4]; 0.597 µM in experiment [5]; 0.679 µM in experiment [6].

Consider `COc1cc2c(c(OC)c1OC)C/C(=C\c1cccc3[nH]ccc13)C2=O`, for which the IC50 in experiment [1] is 0.026 µM; in experiment [2], 0.027 µM; in experiment [3] it was 0.035 µM; in experiment [4], 0.047 µM; in experiment [5] it was 0.035 µM; in experiment [6], 0.038 µM.

Regarding `CCn1cc(/C=C(\C)C(=O)c2cc(OC)c(OC)c(OC)c2)c2ccc(OC)cc21`, the IC50 was 0.039 µM in experiment [1]; 0.065 µM in experiment [2]; 0.015 µM in experiment [3]; 0.032 µM in experiment [4]; 0.021 µM in experiment [5]; 0.056 µM in experiment [6].

Regarding `COc1ccc2c(c1)c(/C=C/C(=O)c1cc(OC)c(OC)c(OC)c1)cn2C`, the IC50 in experiment [1] is 0.164 µM; in experiment [2], 0.531 µM; in experiment [3], 0.256 µM; in experiment [4] it was 0.231 µM; in experiment [5], 0.283 µM; in experiment [6] it was 0.315 µM.

On to `COc1ccc2c(/C=C(\C)C(=O)c3cc(OC)c(OC)c(OC)c3)cn(CCO)c2c1`, for which the half-inhibitory concentration (IC50) in experiment [1] was determined as 0.025 µM; in experiment [2], 0.035 µM; in experiment [3], 0.021 µM; in experiment [4], 0.014 µM; in experiment [5], 0.031 µM; in experiment [6] it was 0.02 µM.

On to `COc1ccc2c(/C=C/C(=O)c3ccc(OC)c4c3OC(C)(C)C=C4)cn(C)c2c1`, for which the IC50 was found to be 0.058 µM in experiment [1]; 0.093 µM in experiment [2]; 0.097 µM in experiment [3]; 0.045 µM in experiment [4]; 0.061 µM in experiment [5]; 0.087 µM in experiment [6].

Turning to `COc1cc(C(=O)/C=C/c2cccc3c2ccn3C)cc(OC)c1OC`, the IC50 in experiment [1] amounted to 0.03 µM; in experiment [2] it was 0.031 µM; in experiment [3] it was 0.032 µM; in experiment [4] it was 0.038 µM; in experiment [5] it was 0.023 µM; in experiment [6], 0.041 µM.

For the compound `COc1cc(C(=O)/C(C)=C/c2cn(C)c3cccc(OC)c23)cc(OC)c1OC`, the IC50 in experiment [1], in experiment [2], in experiment [3], in experiment [4], in experiment [5] and in experiment [6] was more than 1 µM each time.

For the compound `COc1ccc2c(/C=C(\C)C(=O)c3cc(OC)c(OC)c(OC)c3)cn(CCBr)c2c1`, the half-maximal inhibitory concentration (IC50) in experiment [1] is 0.126 µM; in experiment [2] it was 0.146 µM; in experiment [3] it was 0.259 µM; in experiment [4] it was 0.389 µM; in experiment [5] it was 0.274 µM; in experiment [6], 0.169 µM.

For the compound `COc1ccc2[nH]cc(/C=C/C(=O)c3cc(OC)c(OC)c(OC)c3)c2c1`, the IC50 in experiment [1], in experiment [2], in experiment [3], in experiment [4], in experiment [5] and in experiment [6] was more than 1 µM in each case.

For `COc1cc(C(=O)/C(C)=C/c2c[nH]c3cccc(OC)c23)cc(OC)c1OC`, the IC50 in experiment [1], in experiment [2], in experiment [3], in experiment [4], in experiment [5] and in experiment [6] was more than 1 µM throughout.

For the compound `COc1ccc2[nH]cc(/C=C/C(=O)c3ccc(OC)c4c3OC(C)(C)C=C4)c2c1`, the IC50 in experiment [1] came to 0.272 µM; in experiment [2], 0.327 µM; in experiment [3], 0.456 µM; in experiment [4], 0.782 µM; in experiment [5], 0.398 µM; in experiment [6], 0.557 µM.

Turning to `COc1ccc2c(/C=C/C(=O)c3cc(OC)c(OC)c(OC)c3)c[nH]c2c1`, the half-maximal inhibitory concentration (IC50) was 0.224 µM in experiment [1]; 0.261 µM in experiment [2]; 0.351 µM in experiment [3]; 0.246 µM in experiment [4]; 0.118 µM in experiment [5]; 0.274 µM in experiment [6].

As for `COc1ccc2c(c1)c(/C=C(\C)C(=O)c1cc(OC)c(OC)c(OC)c1)cn2C`, the half-inhibitory concentration (IC50) was 0.331 µM in experiment [1]; 0.235 µM in experiment [2]; 0.356 µM in experiment [3]; 0.548 µM in experiment [4]; 0.427 µM in experiment [5]; 0.726 µM in experiment [6].

Regarding `COc1cc(C(=O)/C=C/c2cccc3[nH]ccc23)cc(OC)c1OC`, the IC50 in experiment [1] worked out at 0.036 µM; in experiment [2] it was 0.038 µM; in experiment [3], 0.063 µM; in experiment [4], 0.05 µM; in experiment [5] it was 0.041 µM; in experiment [6] it was 0.057 µM.
